Measured values from ChEMBL document CHEMBL1121930, “Design of more potent antagonists of the antidiuretic responses to arginine-vasopressin” (J Med Chem, 1982).
Several values for one entry are separate records, joined by “and”; a condition that tells them apart may be missing. Equal values may be shown once. *1 amine or outer side, *2 acyl side, *3 side chain or, on linkers, in order; H or OH if unused. Where a SMILES comes first, the peptide text is derived from it. Bridges are numbered along the chain shown (N, C = ends). [ ]: non-standard residue; d: D form. The star is where a group is joined. X1 = O=C(CC1(S[*:2])CCCCC1)[*:1]; Propyl = CCC*; iPr = CC(C)*

Key:
[1] = tested on: Rattus norvegicus; experiment: Antivasopressor effective dose is defined as the dose that reduces the response seen with 2 units of agonist to equal the response seen with 1 unit of agonist administered before antagonist.; format: functional
Outline: (§1)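 Intravenous vasopressor assay in phenoxybenzamine-treated rats under urethane anesthesia, agonist USP posterior pituitary reference standard. Effective dose (nmol/kg) cuts the response to 2x units of agonist to that of 1x units given before the antagonist. pA2 = −log(effective dose / 67 mL/kg).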

[2] = tested on: Rattus norvegicus; experiment: Effective dose is defined as the dose that reduces the response seen with 2 units of agonist to equal the response seen with 1 unit of agonist administered before antagonist.; format: functional
[3] = tested on: Rattus norvegicus; experiment: In vivo pA2 value represent the negative logarithm of the effective dose divided by the estimated volume of distribution (67 mL/kg).; format: functional, organism-based
[4] = tested on: Rattus norvegicus; experiment: Antidiuretic effective dose is expressed as the dose that reduces the response seen with 2 units of agonist to equal the response seen with 1 unit of agonist administered before antagonist.; format: functional, Urine
Outline: (§2)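 Rats under ethanol anesthesia, agonist USP posterior pituitary reference standard. Agonist injected 20 and 50 min after the antagonist. Responses at 20 min were used, or at 50 min for analogues that inhibited more then. Each antagonist was given at two doses, one above and one below the effective dose (nmol/kg). pA2 = −log(effective dose / 67 mL/kg).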

[5] = tested on: Rattus norvegicus; experiment: In vivo pA2 value represent the negative logarithm of the anti-vasopressor effective dose divided by the estimated volume of distribution (67 mL/kg).; format: functional, organism-based; settings: read-out: pA2 (converted); outline: as §1
[6] = tested on: Rattus norvegicus; experiment: In vivo pA2 value represent the negative logarithm of the antidiuretic effective dose divided by the estimated volume of distribution (67 mL/kg).; format: functional, organism-based; settings: Urine, read-out: pA2 (converted); outline: as §2
[7] = tested on: Rattus norvegicus; experiment: Antivasopressor effective dose is expressed as the dose that reduces the response seen with 2 units of agonist to equal the response seen with 1 unit of agonist administered before antagonist.; format: functional; outline: as §1
[8] = tested on: Rattus norvegicus; experiment: Effective dose is defined as the dose that reduces the response seen with 2 units of agonist to equal the response seen with 1 unit of agonist administered before antagonist; agonist; format: functional, organism-based; settings: filed as agonist

SMILES | Effective dose [1] [nM/kg] | Effective dose [2] [nM/kg] | also measured
CC(C)[C@@H]1NC(=O)[C@H](Cc2ccccc2)NC(=O)[C@H](Cc2ccc(O)cc2)NC(=O)CC2(CCCCC2)SSC[C@@H](C(=O)N2CCC[C@H]2C(=O)N[C@H](CCCN=C(N)N)C(=O)NCC(N)=O)NC(=O)[C@H](CC(N)=O)NC1=O | 1.5 | – | –
CC(C)[C@@H]1NC(=O)[C@H](Cc2ccccc2)NC(=O)[C@@H](Cc2ccc(O)cc2)NC(=O)CC2(CCCCC2)SSC[C@@H](C(=O)N2CCC[C@H]2C(=O)N[C@@H](CCCN=C(N)N)C(=O)NCC(N)=O)NC(=O)[C@H](CC(N)=O)NC1=O | 0.29 | 2.2 | –
CCOc1ccc(C[C@@H]2NC(=O)CC3(CCCCC3)SSC[C@@H](C(=O)N3CCC[C@H]3C(=O)N[C@@H](CCCN=C(N)N)C(=O)NCC(N)=O)NC(=O)[C@H](CC(N)=O)NC(=O)[C@H](C(C)C)NC(=O)[C@H](Cc3ccccc3)NC2=O)cc1 (Y(Et)FVNCPRG-NH2; linker N-5 via X1) | 0.45 | 1.1 | pA2 [3]: 7.81 and 8.22
CCOc1ccc(C[C@@H]2NC(=O)CC3(CCCCC3)SSC[C@@H](C(=O)N3CCC[C@H]3C(=O)N[C@H](CCCN=C(N)N)C(=O)NCC(N)=O)NC(=O)[C@H](CC(N)=O)NC(=O)[C@H](C(C)C)NC(=O)[C@H](Cc3ccccc3)NC2=O)cc1 (Y(Et)FVNCP[dR]G-NH2; linker N-5 via X1) | 0.88 | 1.8 | –
COc1ccc(C[C@@H]2NC(=O)CC3(CCCCC3)SSC[C@@H](C(=O)N3CCC[C@H]3C(=O)N[C@@H](CCCN=C(N)N)C(=O)NCC(N)=O)NC(=O)[C@H](CC(N)=O)NC(=O)[C@H](C(C)C)NC(=O)[C@H](Cc3ccccc3)NC2=O)cc1 (Y(Me)FVNCPRG-NH2; linker N-5 via X1) | 0.23 | 1.2 | –
COc1ccc(C[C@@H]2NC(=O)CC3(CCCCC3)SSC[C@@H](C(=O)N3CCC[C@H]3C(=O)N[C@H](CCCN=C(N)N)C(=O)NCC(N)=O)NC(=O)[C@H](CC(N)=O)NC(=O)[C@H](C(C)C)NC(=O)[C@H](Cc3ccccc3)NC2=O)cc1 (Y(Me)FVNCP[dR]G-NH2; linker N-5 via X1) | – | – | Effective dose [4]: 4.9 nM/kg; Kb [5]: 0.00794 µM; Kb [6]: 0.0646 µM; Effective dose [7]: 0.54 nM/kg
CCCOc1ccc(C[C@@H]2NC(=O)CC3(CCCCC3)SSC[C@@H](C(=O)N3CCC[C@H]3C(=O)N[C@@H](CCCN=C(N)N)C(=O)NCC(N)=O)NC(=O)[C@H](CC(N)=O)NC(=O)[C@H](C(C)C)NC(=O)[C@H](Cc3ccccc3)NC2=O)cc1 (Y(Propyl)FVNCPRG-NH2; linker N-5 via X1) | 0.51 | 1.7 | –
CC(C)Oc1ccc(C[C@@H]2NC(=O)CC3(CCCCC3)SSC[C@@H](C(=O)N3CCC[C@H]3C(=O)N[C@@H](CCCN=C(N)N)C(=O)NCC(N)=O)NC(=O)[C@H](CC(N)=O)NC(=O)[C@H](C(C)C)NC(=O)[C@H](Cc3ccccc3)NC2=O)cc1 (Y(iPr)FVNCPRG-NH2; linker N-5 via X1) | 0.28 | 1.6 | –
CC(C)Oc1ccc(C[C@@H]2NC(=O)CC3(CCCCC3)SSC[C@@H](C(=O)N3CCC[C@H]3C(=O)N[C@H](CCCN=C(N)N)C(=O)NCC(N)=O)NC(=O)[C@H](CC(N)=O)NC(=O)[C@H](C(C)C)NC(=O)[C@H](Cc3ccccc3)NC2=O)cc1 (Y(iPr)FVNCP[dR]G-NH2; linker N-5 via X1) | 0.46 | 2.2 | –
CC(C)[C@@H]1NC(=O)[C@H](Cc2ccccc2)NC(=O)[C@H](Cc2ccc(O)cc2)NC(=O)CC2(CCCCC2)SSC[C@@H](C(=O)N2CCC[C@H]2C(=O)N[C@@H](CCCN=C(N)N)C(=O)NCC(N)=O)NC(=O)[C@H](CC(N)=O)NC1=O (stereo in doubt) [listing 1 of 2 here] | 0.76 | – | –
CC(C)[C@@H]1NC(=O)[C@H](Cc2ccccc2)NC(=O)[C@H](Cc2ccc(O)cc2)NC(=O)CC2(CCCCC2)SSC[C@@H](C(=O)N2CCC[C@H]2C(=O)N[C@@H](CCCN=C(N)N)C(=O)NCC(N)=O)NC(=O)[C@H](CC(N)=O)NC1=O (stereo in doubt) [listing 2 of 2 here] | – | – | Effective dose [8]: Agonist
CC(C)[C@@H]1NC(=O)[C@H](Cc2ccccc2)NC(=O)[C@H](Cc2ccc(O)cc2)NC(=O)CC2(CCCCC2)SSC[C@@H](C(=O)N2CCC[C@H]2C(=O)N[C@@H](CCCN=C(N)N)C(=O)NCC(N)=O)NC(=O)[C@H](CC(N)=O)NC1=O (stereo in doubt; 9) | 0.6 | 6.3 | –
